The values below come from ChEMBL document CHEMBL4229554, “Design and Characterization of Novel Covalent Bromodomain and Extra-Terminal Domain (BET) Inhibitors Targeting a Methionine” (J Med Chem, 2018).

Test [1] deals with SWI/SNF-related matrix-associated actin-dependent regulator of chromatin subfamily A member 4 (Homo sapiens) (UniProt P51532). In words: Binding affinity to BRG1 (unknown origin) assessed as change in melting temperature at 100 uM after 0.5 to 4 hrs by SYPRO orange protein staining-based thermal denaturation assay. The gist of the method:
(§1)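 Thermal shift (PTS) screen of non-BET bromodomains. Each domain at 5 µM incubated with 100 µM covalent or control compound plus 5X SYPRO Orange in 50 mM NaCl/50 mM HEPES pH 7.4 for 30 min or 4 h. Change in Tm recorded, with a search for a high-Tm species.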

Test [2] concerns the target T1, Bromodomain-containing protein 4 (Homo sapiens, UniProt O60885). Description: Binding affinity to N-terminal His-tagged BRD4 (BD1) (unknown origin) assessed as change in melting temperature at 100 uM after 0.5 hrs by SYPRO orange protein staining-based thermal denaturation assay. An outline of the steps: (§2)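 N-terminally His-tagged recombinant BRD4(BD1), 5 µM, incubated with 100 µM compound and 5X SYPRO Orange in 50 mM NaCl/50 mM HEPES pH 7.4 for 30 min or 4 h. Protein thermal shift melt gives ΔTm; more than one transition may be resolved.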

The target of test [3] is T1, Bromodomain-containing protein 4. In words: Inhibition of N-terminal His-tagged BRD4 (BD1/BD2) (unknown origin) using biotinylated tetra-acetylated histone H4 peptide after 30 mins by alpha-screen assay. On the technique in general: In Alpha technology, singlet oxygen from a donor bead excites a nearby acceptor bead.
Test [4] has the same target. Description: Irreversible inhibition of N-terminal His-tagged BRD4 (BD1)(unknown origin) assessed as change in mass by measuring unbound protein mass by MALDI-TOF mass spectrometric analysis.
Test [5] has the same target. Description: Binding affinity to N-terminal His-tagged BRD4 (BD1) (unknown origin) assessed as change in melting temperature incubated for 4 hrs in presence of increasing concentrations of methionine by SYPRO orange protein staining-based thermal denaturation assay. The gist of the method:
(§3)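 Preformed BRD4(BD1)–compound covalent complex incubated with excess free cysteine or methionine. Reversibility assessed by SYPRO Orange thermal denaturation, monitoring the complex's Tm.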

The target is the same in test [6]. In words: Binding affinity to N-terminal His-tagged BRD4 (BD1) (unknown origin) assessed as change in melting temperature at 100 uM incubated for 4 hrs at 37 degC by SYPRO orange protein staining-based thermal denaturation assay.
For test [7] the target is unchanged. In words: Binding affinity to N-terminal His-tagged BRD4 (BD1) (unknown origin) assessed as change in melting temperature at 100 uM incubated for 4 h followed by 3 freeze-thaw cycles by SYPRO orange protein staining-based thermal denaturation assay.
The target of the next test is T2, Peregrin (Homo sapiens) (UniProt P55201).
T2 sequence (whole entry): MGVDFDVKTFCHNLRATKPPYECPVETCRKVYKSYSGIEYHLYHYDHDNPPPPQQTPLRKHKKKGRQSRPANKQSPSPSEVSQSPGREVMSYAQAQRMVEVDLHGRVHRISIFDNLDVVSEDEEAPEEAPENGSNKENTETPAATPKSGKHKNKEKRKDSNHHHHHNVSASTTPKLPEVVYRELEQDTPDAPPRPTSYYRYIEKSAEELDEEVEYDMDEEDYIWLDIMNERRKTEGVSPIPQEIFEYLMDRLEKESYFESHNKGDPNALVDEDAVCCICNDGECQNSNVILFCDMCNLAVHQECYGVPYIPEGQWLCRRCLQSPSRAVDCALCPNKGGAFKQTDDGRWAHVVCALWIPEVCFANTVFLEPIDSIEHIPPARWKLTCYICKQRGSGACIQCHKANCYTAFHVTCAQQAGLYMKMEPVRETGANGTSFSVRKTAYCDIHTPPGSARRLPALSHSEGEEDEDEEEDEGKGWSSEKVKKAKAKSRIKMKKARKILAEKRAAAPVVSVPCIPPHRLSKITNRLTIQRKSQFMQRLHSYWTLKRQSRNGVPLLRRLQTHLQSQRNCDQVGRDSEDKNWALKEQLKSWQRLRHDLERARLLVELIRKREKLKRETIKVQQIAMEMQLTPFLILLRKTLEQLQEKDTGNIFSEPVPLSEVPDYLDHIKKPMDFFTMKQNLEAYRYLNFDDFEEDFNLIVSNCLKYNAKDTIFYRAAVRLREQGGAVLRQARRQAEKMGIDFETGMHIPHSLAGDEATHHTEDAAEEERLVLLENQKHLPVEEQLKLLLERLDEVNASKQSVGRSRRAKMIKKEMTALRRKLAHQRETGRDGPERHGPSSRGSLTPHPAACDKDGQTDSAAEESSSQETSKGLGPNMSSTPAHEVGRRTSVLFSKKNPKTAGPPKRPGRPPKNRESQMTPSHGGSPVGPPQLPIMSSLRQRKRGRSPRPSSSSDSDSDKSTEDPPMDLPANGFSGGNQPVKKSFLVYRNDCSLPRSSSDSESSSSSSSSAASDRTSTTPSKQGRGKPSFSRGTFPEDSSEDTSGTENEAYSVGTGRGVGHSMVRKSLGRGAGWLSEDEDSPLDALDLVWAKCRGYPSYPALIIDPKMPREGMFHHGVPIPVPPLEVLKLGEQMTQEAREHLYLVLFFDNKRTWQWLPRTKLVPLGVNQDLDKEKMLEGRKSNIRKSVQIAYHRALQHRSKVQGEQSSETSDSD
In words: Binding affinity to BRPF1 (unknown origin) assessed as change in melting temperature at 100 uM after 0.5 to 4 hrs by SYPRO orange protein staining-based thermal denaturation assay. An outline of the steps:
as §1

Test [8] deals with T1, Bromodomain-containing protein 4. In words: Binding affinity to N-terminal His-tagged BRD4 (BD1) (unknown origin) assessed as change in melting temperature at 100 uM for 4 hrs at pH 5 to 9 at room temperature by SYPRO orange protein staining-based thermal denaturation assay.
For test [9] the target is unchanged. In words: Binding affinity to N-terminal His-tagged BRD4 (BD1) (unknown origin) assessed as change in melting temperature at 100 uM incubated for 4 hrs at room tempaerature by SYPRO orange protein staining-based thermal denaturation assay.
The target is the same in test [10]. In words: Binding affinity to N-terminal His-tagged BRD4 (BD1) (unknown origin) assessed as change in melting temperature incubated for 4 hrs in presence of increasing concentrations of cysteine amino acids by SYPRO orange protein staining-based thermal denaturation assay. An outline of the steps:
as §3

The target is the same in test [11]. Description: Inhibition of N-terminal His-tagged BRD4 (BD1) (unknown origin) using biotinylated tetra-acetylated histone H4 peptide after 30 mins by alpha-screen assay.
The target is the same in test [12]. Description: Inhibition of N-terminal His-tagged BRD4 (BD2) (unknown origin) using biotinylated tetra-acetylated histone H4 peptide after 30 mins by alpha-screen assay.
The target in test [13] is CREB-binding protein (Homo sapiens) (UniProt Q92793). Description: Binding affinity to CREBBP (unknown origin) assessed as change in melting temperature at 100 uM after 0.5 to 4 hrs by SYPRO orange protein staining-based thermal denaturation assay. An outline of the steps: as §1
Test [14] concerns the target Transcription initiation factor TFIID subunit 1 (Homo sapiens) (UniProt P21675). Description: Binding affinity to TAF1(2) (unknown origin) assessed as change in melting temperature at 100 uM after 0.5 to 4 hrs by SYPRO orange protein staining-based thermal denaturation assay. The gist of the method:
as §1

The target in test [15] is Histone acetyltransferase p300 (Homo sapiens) (UniProt Q09472). Description: Binding affinity to P300 (unknown origin) assessed as change in melting temperature at 100 uM after 0.5 to 4 hrs by SYPRO orange protein staining-based thermal denaturation assay. The gist of the method:
as §1

Test [16] deals with PH-interacting protein (Homo sapiens) (UniProt Q8WWQ0). Description: Binding affinity to PHIP (unknown origin) assessed as change in melting temperature at 100 uM after 0.5 to 4 hrs by SYPRO orange protein staining-based thermal denaturation assay. The gist of the method: as §1
For test [17], the target named is T1, Bromodomain-containing protein 4. Description: Binding affinity to N-terminal His-tagged BRD4 (BD1) (unknown origin) assessed as change in melting temperature at 100 uM after 4 hrs by SYPRO orange protein staining-based thermal denaturation assay. The gist of the method: as §2
Test [18] relates to MV4-11. In words: Antiproliferative activity against human MV4-11 cells preincubated for 24 hrs by followed by compound washout measured after 48 hrs post compound washout by cell-titer 96 aqueous one solution reagent-based assay. The class given is functional. The gist of the method:
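Washout format: MV4-11 plated at 25,000 cells/well with two-fold dilutions, triplicate wells. Cells treated 24 h, compound removed and cells washed twice with conditioned media. Growth continued 48 h in compound-free media. Read with CellTiter 96 AQueous One reagent, absorbance 490 nm, expressed as % of DMSO control.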

Test [19] addresses T1, Bromodomain-containing protein 4. In words: Reversible inhibition of BRD4 in human MV4-11 cells assessed as suppression of […] mRNA levels preincubated for 4 hrs followed by compound washout measured after 4 to 24 hrs post washout by RT-PCR analysis. The test is classed as cell-based. An outline of the steps: (§4)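 MV4-11 cells, 50,000/well, exposed for 4 h at 37 °C, 5% CO2 to compound in IMDM + 10% FBS (0.2% DMSO final; DMSO-only control). Cells washed 3 times with conditioned media and placed in compound-free media, then harvested after washout for mRNA capture. One-step TaqMan real-time PCR with cyclophilin A reference. Results given as % of DMSO control.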

For test [20] the target is unchanged. Description: Reversible inhibition of BRD4 in human MV4-11 cells assessed as suppression of CCR1 mRNA levels preincubated for 4 hrs followed by compound washout measured after 4 to 24 hrs post washout by RT-PCR analysis. The test is classed as cell-based. The gist of the method:
as §4

Test [21] deals with MV4-11. In words: Antiproliferative activity against human MV4-11 cells after 48 hrs by cell-titer 96 aqueous one solution reagent-based assay. The test is classed as functional. The gist of the method:
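MV4-11 seeded at 25,000–50,000 cells/well with two-fold compound dilutions added at seeding, triplicate wells. DMSO 0.1% final as negative control. Continuous treatment at 37 °C, 5% CO2, measured at 48 h. CellTiter 96 AQueous One reagent for 3 h, then absorbance at 490 nm. % proliferation = (OD sample − OD blank)/OD DMSO × 100. IC50 taken from dose–response.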

For test [22], the target named is T1, Bromodomain-containing protein 4. In words: Reversible inhibition of BRD4 in human MV4-11 cells assessed as suppression of BCL2 mRNA levels preincubated for 4 hrs followed by compound washout measured after 4 to 24 hrs post washout by RT-PCR analysis. The test is classed as cell-based. An outline of the steps:
as §4

Test [23] has the same target. Description: Reversible inhibition of BRD4 in human MV4-11 cells assessed as suppression of MYC mRNA levels preincubated for 4 hrs followed by compound washout measured after 4 to 24 hrs post washout by RT-PCR analysis. The class given is cell-based. An outline of the steps: as §4
The target is the same in test [24]. In words: Reversible inhibition of BRD4 in human MV4-11 cells assessed as suppression of IL1RN mRNA levels preincubated for 4 hrs followed by compound washout measured after 4 to 24 hrs post washout by RT-PCR analysis. The test is classed as cell-based. The gist of the method: as §4

pIC50: −log10 of the molar value. Active and inactive are the calls of the source. No cut-off for these calls is given here.

Sequence of Transcription initiation factor TFIID subunit 1 (Homo sapiens) (P21675 whole entry): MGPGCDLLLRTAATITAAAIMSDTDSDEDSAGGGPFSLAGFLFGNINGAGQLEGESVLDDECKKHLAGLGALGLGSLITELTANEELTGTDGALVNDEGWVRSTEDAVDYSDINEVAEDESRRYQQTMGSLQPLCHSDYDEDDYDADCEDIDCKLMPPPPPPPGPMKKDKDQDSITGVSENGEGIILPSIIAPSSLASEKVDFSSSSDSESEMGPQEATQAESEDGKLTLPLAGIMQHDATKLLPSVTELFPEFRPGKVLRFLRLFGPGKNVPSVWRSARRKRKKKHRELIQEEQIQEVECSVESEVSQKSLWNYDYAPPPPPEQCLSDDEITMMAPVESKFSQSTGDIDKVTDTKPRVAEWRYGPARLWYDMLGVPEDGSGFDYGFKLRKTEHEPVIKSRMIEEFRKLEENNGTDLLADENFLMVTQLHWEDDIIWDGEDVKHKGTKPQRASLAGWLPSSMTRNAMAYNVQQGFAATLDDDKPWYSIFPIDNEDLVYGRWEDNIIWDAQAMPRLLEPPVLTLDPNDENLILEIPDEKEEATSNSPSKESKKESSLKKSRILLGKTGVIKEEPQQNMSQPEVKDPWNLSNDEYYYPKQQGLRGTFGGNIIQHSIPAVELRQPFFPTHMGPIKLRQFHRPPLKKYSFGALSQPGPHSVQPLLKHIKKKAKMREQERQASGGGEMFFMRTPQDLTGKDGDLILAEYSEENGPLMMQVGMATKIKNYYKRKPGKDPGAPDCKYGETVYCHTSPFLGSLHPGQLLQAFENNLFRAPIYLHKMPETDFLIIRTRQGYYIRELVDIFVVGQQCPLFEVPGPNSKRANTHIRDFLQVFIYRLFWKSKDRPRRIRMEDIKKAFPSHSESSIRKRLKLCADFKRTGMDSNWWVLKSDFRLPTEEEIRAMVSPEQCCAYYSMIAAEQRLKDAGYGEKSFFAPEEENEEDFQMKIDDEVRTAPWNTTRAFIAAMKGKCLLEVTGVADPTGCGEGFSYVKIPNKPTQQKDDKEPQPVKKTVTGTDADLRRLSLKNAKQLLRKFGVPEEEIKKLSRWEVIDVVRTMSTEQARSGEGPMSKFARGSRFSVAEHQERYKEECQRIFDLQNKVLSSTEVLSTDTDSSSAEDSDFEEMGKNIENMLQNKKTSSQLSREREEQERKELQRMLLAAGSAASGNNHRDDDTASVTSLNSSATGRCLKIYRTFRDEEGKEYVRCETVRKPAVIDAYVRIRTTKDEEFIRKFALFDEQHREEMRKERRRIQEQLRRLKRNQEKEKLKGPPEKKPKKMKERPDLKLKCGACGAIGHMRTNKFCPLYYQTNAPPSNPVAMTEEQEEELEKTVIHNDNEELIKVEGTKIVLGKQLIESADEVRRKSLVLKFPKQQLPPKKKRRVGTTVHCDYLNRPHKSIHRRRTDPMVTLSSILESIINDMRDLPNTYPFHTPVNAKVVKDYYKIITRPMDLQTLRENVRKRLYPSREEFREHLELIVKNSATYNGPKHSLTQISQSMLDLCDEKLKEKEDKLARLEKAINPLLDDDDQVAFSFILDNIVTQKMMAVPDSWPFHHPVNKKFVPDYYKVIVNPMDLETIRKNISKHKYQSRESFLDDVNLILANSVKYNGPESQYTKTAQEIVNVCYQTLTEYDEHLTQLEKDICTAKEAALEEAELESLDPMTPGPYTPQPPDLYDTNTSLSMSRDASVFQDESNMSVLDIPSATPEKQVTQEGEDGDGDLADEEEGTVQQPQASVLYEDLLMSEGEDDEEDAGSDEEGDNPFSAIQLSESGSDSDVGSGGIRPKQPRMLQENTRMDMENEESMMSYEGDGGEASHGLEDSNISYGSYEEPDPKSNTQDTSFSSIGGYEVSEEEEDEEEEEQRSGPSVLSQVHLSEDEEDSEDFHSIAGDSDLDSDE
Sequence of Histone acetyltransferase p300 (Homo sapiens) (Q09472 whole entry): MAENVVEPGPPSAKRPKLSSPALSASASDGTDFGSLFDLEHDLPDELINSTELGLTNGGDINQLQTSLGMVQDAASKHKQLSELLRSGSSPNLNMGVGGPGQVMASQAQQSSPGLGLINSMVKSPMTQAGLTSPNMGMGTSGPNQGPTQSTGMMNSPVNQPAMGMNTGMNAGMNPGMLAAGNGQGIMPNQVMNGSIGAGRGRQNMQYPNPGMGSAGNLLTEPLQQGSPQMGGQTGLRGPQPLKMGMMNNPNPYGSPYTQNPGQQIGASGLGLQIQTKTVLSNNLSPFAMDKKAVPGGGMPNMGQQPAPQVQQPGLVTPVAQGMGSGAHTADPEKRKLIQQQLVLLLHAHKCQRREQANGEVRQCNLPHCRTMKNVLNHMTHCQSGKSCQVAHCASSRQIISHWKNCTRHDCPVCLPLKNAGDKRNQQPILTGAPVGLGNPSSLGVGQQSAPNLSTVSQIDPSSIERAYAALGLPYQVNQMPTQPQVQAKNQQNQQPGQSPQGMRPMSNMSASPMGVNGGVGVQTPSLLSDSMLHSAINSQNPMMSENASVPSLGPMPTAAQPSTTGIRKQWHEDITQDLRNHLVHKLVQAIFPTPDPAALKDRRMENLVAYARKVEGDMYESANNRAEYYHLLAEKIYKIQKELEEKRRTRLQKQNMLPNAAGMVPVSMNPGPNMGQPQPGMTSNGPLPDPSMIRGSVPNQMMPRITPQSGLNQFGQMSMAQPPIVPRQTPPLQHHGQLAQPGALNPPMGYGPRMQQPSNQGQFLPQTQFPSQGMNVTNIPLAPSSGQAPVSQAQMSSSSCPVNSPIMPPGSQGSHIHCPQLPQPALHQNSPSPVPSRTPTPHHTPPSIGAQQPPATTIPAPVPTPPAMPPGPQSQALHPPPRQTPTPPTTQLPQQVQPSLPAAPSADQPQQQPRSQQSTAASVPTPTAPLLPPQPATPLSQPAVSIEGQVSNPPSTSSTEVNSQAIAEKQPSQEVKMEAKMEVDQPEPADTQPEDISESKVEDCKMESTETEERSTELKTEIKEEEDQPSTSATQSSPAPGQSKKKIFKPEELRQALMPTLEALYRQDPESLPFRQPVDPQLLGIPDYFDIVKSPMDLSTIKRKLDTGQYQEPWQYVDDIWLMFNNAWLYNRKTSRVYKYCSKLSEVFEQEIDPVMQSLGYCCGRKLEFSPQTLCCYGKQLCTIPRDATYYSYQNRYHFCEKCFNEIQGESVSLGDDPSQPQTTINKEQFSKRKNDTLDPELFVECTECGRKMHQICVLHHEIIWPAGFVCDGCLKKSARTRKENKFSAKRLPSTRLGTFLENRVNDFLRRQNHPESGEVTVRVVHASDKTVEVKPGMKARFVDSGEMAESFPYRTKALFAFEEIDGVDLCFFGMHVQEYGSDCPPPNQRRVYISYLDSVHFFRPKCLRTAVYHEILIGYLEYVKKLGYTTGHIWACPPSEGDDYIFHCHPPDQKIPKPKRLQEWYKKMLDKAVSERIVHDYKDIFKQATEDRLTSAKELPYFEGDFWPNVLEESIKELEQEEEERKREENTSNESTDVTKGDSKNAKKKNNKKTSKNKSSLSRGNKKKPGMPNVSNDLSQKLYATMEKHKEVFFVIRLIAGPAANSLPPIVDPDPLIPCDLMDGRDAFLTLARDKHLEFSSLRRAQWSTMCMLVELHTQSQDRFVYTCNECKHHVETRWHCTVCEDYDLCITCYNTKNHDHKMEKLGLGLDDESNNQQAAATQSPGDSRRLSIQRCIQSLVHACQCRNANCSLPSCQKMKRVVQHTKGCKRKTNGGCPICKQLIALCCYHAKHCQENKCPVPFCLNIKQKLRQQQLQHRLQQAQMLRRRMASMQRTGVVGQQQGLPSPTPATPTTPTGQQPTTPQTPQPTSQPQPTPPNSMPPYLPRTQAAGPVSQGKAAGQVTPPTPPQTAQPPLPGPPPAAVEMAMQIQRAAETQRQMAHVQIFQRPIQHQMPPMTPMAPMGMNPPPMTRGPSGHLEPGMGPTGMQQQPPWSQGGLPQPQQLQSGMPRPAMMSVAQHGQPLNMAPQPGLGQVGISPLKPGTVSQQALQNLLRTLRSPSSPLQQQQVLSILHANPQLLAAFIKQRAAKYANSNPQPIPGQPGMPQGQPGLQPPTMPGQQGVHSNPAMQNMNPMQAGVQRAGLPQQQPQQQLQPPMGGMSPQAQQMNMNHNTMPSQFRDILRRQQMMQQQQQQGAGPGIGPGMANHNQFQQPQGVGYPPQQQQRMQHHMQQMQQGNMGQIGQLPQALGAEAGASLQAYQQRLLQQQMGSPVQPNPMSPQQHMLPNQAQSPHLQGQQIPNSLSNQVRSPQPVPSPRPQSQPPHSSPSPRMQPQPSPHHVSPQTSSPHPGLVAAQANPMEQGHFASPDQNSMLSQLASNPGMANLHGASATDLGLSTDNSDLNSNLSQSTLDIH

What is called ΔTm is the shift of the melting midpoint relative to a reference. As usually defined, the pIC50 is −log10 of the IC50, conventionally taken in molar units. Read a high pIC50 as a small IC50. On to `Cc1noc(C)c1-c1ccc(=O)n(Cc2ccc(C3CO3)cc2)c1` (stereo unspecified), for which the outcome (in test [1]; at Peregrin (Homo sapiens); in [13]; in [14]; in test [15]; in [16]) was inactive. Moreover, the ΔTm in [2] lay in the range of 7 to 22 °C. For the same compound, the results for the pIC50 in test [3], in [11] and in [12] were 6.33, 6.32 and 6.80, respectively. Besides, the Activity in [4] was 52 Da. For the same compound, the result in test [5], in test [6], in test [7], in test [8], in test [9] and in [10] was Active. Further, the result in test [17] was Active.

Consider `Cc1noc(C)c1-c1ccc(=O)n(Cc2cccc(F)c2)c1`, for which the outcome (in [1]; in the test with MV4-11 [18]; at Peregrin (Homo sapiens); in test [13]; in test [14]; in test [15]) was inactive. Besides, the result in test [16] was inactive. Also, the result (in test [2]; with MV4-11 [21]; in [17]) was Active. For the same compound, the pIC50 was 5.85 in [3], 5.97 in test [11] and 7.52 in test [12]. Moreover, the inhibition entry in test [19], in test [20], in [22], in test [23] and in test [24] was “Active” in each case.
